Assay results published in ChEMBL document CHEMBL1150363, “Synthesis, ligand-receptor modeling studies and pharmacological evaluation of novel 4-modified-2-aryl-1,2,4-triazolo[4,3-a]quinoxalin-1-one derivatives as potent and selective human A3 adenosine receptor antagonists” (Bioorg Med Chem, 2008).
Active and inactive are the calls of the source. The rule behind the calls is not given here.

Legend:
Adenosine receptor A3 [1] = biological target: T1, Adenosine receptor A3 (Homo sapiens, UniProt P0DMS8); experiment: Antagonist activity at human […] expressed in CHO cells assessed as inhibition of NECA-induced cAMP accumulation; type: functional, cell-based
T1 sequence (P0DMS8 whole entry): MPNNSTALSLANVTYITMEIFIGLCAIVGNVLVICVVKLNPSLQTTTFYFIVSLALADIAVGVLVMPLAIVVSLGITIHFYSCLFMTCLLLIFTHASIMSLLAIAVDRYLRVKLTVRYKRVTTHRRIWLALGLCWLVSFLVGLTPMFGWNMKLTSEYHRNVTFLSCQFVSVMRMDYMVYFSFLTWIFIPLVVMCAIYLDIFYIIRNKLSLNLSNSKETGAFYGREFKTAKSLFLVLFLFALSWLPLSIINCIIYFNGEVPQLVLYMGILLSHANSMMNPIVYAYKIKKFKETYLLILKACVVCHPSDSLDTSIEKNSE
Procedure, shortened: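 hA3-transfected CHO cells (~60,000/well, 48 h) preincubated 15 min at 37 °C with Ro 20-1724 (20 µM) and adenosine deaminase (1 U/mL). Compound (1 nM–10 µM, 15 min) added, then 100 nM NECA against 1 µM forskolin-stimulated cAMP. Stopped with 0.4 N HCl. cAMP measured by [3H]cAMP competitive binding-protein assay. Sigmoid non-linear regression; three separate experiments.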

Rattus norvegicus [2] = species on record: Rattus norvegicus; experiment: Effect on fEPSP amplitude under normoxic condition in Wistar rat cerebral ischemia model treated before 15 mins of oxygen and glucose deprivation; type: functional
Procedure, shortened: (§1)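 Rat hippocampal slices, CA1 stratum radiatum fEPSP evoked by 80 µs, 0.066 Hz pulses at 30–32 °C. Drug (10 nM) given 15 min before, during and 5 min after 7-min OGD (glucose-free aCSF, 95% N2–5% CO2). Amplitude expressed as % of baseline, with recovery assessed after reperfusion in oxygenated glucose aCSF. Means ± SEM.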

Adenosine receptor A1 [3] = biological target: T2, Adenosine receptor A1 (Rattus norvegicus, UniProt P25099); experiment: Displacement of [3H]DPCPX from adenosine A1 receptor in Wistar rat cerebral cortex; type: tissue-based
T2 sequence (P25099 whole entry): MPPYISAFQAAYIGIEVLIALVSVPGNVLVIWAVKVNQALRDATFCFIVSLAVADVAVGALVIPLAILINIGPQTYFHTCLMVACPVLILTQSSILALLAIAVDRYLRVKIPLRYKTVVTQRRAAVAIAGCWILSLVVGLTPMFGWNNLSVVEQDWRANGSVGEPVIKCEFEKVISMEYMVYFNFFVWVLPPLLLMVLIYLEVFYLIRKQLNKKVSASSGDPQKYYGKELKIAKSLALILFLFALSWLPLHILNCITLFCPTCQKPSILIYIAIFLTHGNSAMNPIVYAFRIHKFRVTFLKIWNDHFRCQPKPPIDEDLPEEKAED

Adenosine receptor A2a = Adenosine receptor A2a (Homo sapiens, UniProt P29274); experiment: Displacement of [125I]NECA from human adenosine A2A receptor expressed in CHO cells at 10uM; type: cell-based; conditions: in the assay text read “[3H]NECA” for “[125I]NECA”
Chain of Adenosine receptor A2a (P29274 whole entry): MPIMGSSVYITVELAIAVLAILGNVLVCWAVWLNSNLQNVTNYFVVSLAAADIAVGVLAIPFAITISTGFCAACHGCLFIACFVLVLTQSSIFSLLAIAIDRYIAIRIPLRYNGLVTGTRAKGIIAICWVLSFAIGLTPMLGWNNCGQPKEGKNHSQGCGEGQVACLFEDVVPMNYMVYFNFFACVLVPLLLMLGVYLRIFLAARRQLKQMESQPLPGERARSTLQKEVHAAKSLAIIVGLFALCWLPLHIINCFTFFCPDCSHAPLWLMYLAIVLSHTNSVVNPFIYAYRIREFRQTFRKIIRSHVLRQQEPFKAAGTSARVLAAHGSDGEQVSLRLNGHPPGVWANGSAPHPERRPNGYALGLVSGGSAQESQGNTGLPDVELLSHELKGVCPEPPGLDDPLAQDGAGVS
Procedure, shortened: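 hA2A stably expressed in CHO cells. Radioligand [3H]NECA (Kd 30 nM). Percentage inhibition of specific binding measured at 10 µM.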

Rattus norvegicus [4] = species on record: Rattus norvegicus; experiment: Effect on anoxic depolarization in Wistar rat cerebral ischemia model assessed as delay in appearance treated during oxygen and glucose deprivation; type: functional
Procedure, shortened: (§2)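 Rat hippocampal slices (400 µm), submerged and superfused with oxygenated aCSF at 30–32 °C. OGD made with glucose-free, N2-gassed aCSF for 7 or 30 min. Drug applied 15 min before, during and 5 min after OGD; 10 nM, with 0.5 nM–1 µM tested in 30-min runs. Anoxic depolarization recorded in CA1 as negative d.c. shift, with peak time from OGD onset. Means ± SEM; unpaired two-tailed t test.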

Rattus norvegicus [5] = species on record: Rattus norvegicus; experiment: Effect on anoxic depolarization in Wistar rat cerebral ischemia model assessed as delay in appearance treated before 15 mins of oxygen and glucose deprivation; type: functional; procedure, shortened: as §2
Rattus norvegicus [6] = species on record: Rattus norvegicus; experiment: Effect on fEPSP amplitude under normoxic condition in Wistar rat cerebral ischemia model treated after 5 mins of oxygen and glucose deprivation; type: functional; procedure, shortened: as §1
Adenosine receptor A1 [7] = biological target: T3, Adenosine receptor A1 (Bos taurus, UniProt P28190); experiment: Displacement of [3H]DPCPX from adenosine A1 receptor in bovine brain membrane
T3 sequence (P28190 whole entry): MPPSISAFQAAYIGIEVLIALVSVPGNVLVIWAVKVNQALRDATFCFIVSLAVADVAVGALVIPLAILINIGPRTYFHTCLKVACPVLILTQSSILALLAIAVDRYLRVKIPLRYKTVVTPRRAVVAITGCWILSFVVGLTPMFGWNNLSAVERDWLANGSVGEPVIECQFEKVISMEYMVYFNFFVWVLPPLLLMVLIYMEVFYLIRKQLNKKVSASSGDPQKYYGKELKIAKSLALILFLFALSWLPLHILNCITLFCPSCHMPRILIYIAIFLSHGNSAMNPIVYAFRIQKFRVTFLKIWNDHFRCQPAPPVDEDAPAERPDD

Adenosine receptor A3 [8] = biological target: T1, Adenosine receptor A3; experiment: Displacement of [125I]AB-MECA from human cloned adenosine A3 receptor expressed in CHO cells; type: cell-based
Procedure, shortened: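 CHO cells stably expressing hA3. IC50 by non-linear regression over five displacer concentrations in triplicate, converted to Ki by Cheng-Prusoff. Ki values are means of four assays.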

Rattus norvegicus [9] = species on record: Rattus norvegicus; experiment: Effect on fEPSP amplitude under normoxic condition in Wistar rat cerebral ischemia model treated during oxygen and glucose deprivation; type: functional; procedure, shortened: as §1
[10] = biological target: T4, Adenosine receptor A3 (Rattus norvegicus) (UniProt P28647); experiment: Displacement of [3H](R)-PIA from adenosine A3 receptor in Wistar rat testis membrane at 1 uM; type: cell membranes
T4 sequence (whole entry): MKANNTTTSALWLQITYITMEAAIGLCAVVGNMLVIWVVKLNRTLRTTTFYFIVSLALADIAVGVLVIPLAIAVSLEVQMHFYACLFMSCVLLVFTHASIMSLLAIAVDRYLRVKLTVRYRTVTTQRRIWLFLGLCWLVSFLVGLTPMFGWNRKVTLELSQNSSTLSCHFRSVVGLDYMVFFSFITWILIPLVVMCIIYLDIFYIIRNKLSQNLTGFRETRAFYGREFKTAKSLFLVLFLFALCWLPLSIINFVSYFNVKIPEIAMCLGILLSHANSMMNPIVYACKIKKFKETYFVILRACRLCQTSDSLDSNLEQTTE
Procedure, shortened: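 Wistar rat testis membranes (0.1–0.2 mg protein) with 4 nM [3H](R)-PIA in 50 mM Tris/HCl pH 7.4, 1 mM EDTA, 10 mM MgCl2, plus 150 nM DPCPX to block A1 sites. Nonspecific binding defined with 15 µM (R)-PIA. Filtration, then scintillation counting. Percent inhibition at 1 µM.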

[11] = biological target: T5, Adenosine receptor A1 (Homo sapiens) (UniProt P30542); experiment: Displacement of [3H]DPCPX from human cloned adenosine A1 receptor expressed in CHO cells at 10 uM
T5 sequence (whole entry): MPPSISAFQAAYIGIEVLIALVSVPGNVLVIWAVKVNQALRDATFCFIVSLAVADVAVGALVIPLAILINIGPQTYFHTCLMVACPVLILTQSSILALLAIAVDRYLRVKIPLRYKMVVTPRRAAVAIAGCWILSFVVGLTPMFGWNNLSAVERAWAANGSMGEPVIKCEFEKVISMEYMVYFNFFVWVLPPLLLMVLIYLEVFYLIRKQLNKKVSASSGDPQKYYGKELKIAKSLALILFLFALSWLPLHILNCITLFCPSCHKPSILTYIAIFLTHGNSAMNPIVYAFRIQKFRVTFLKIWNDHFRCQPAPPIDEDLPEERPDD

Bos taurus = species on record: Bos taurus; experiment: Displacement of [3H]CGS21680 from adenosine A2A receptor in bovine brain membrane at 10 uM; type: cell membranes
Procedure, shortened: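 Bovine striatal membranes, [3H]CGS 21680 (Kd 14 nM). Five displacer concentrations in triplicate, non-linear regression IC50, Cheng-Prusoff Ki, four assays. Single-point data are % inhibition at 10 µM.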

Rattus norvegicus [12] = species on record: Rattus norvegicus; experiment: Inhibition of anoxic depolarization in Wistar rat cerebral ischemia model at 10 nM treated after 7 mins of oxygen and glucose deprivation; type: functional; procedure, shortened: as §2
Rattus norvegicus [13] = species on record: Rattus norvegicus; experiment: Inhibition of fEPSP amplitude in Wistar rat cerebral ischemia model at 10 nM treated after 7 mins of oxygen and glucose deprivation; type: functional; procedure, shortened: as §1

EC50 (Adenosine receptor A3 [1]): 0.012 µM
Ki (Adenosine receptor A1 [3]): 0.132 µM
Activity (Adenosine receptor A2a): 32%
Ki (Adenosine receptor A1 [7]): 0.036 µM
Ki (Adenosine receptor A3 [8]): 0.0055 µM
Activity [10]: 5%
Activity [11]: 36%
Activity (Bos taurus): 56%
SMILES: CS(=O)(=O)N(c1nc2ccccc2n2c(=O)n(-c3ccccc3)nc12)S(C)(=O)=O
Activity (Rattus norvegicus [2]): inactive
Activity (Rattus norvegicus [4]): 9.3 min
Activity (Rattus norvegicus [5]): 9.3 min
Activity (Rattus norvegicus [6]): inactive
Activity (Rattus norvegicus [9]): inactive
Activity (Rattus norvegicus [12]): Active
Activity (Rattus norvegicus [13]): Active
